# Screening results (PubChem)
# HIV Env fusion: blocks HIV Env-driven cell-cell fusion; HeLa-JRFL Env/CEM21 cell fusion, luciferase; inhibition, % at 12.3 µM; actives 1.1% (n = 360,000); AID 651610;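 active means mean replicate inhibition score of at least 50 and every replicate individually at or above 50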;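 further: 0% = plate neutral controls and 100% = maraviroc near 300 nM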
# PAX8 inh HTS: PAX8 transcriptional activity inhibition; AID 652154; inhibition, % at 12.6 µM; RMG-I TPO-luciferase reporter, SteadyGlo, 24 h; actives 1.2% (n = 360,000);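 active means mean replicate inhibition at least 60% with every replicate also reaching 60%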;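 further: luciferase light reporting Pax8 driven TPO promoter activity; plate controls were median of neutral control wells for no effect and mitoxantrone controls for full effect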
# PGC1a acetyl inh: PGC1a acetylation modulation, inhibitor mode; U2OS PGC1a acetylation, AlphaScreen anti-acetyl-lysine; with virally co-expressed GCN5 acetyltransferase; inhibition, % at 15.6 µM; actives 0.17% (n = 350,000); AID 651687;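 active means every replicate shows inhibition of at least 40%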;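 further: 0% = neutral control wells and 100% = positive control wells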
# FN deposit inh: fibronectin deposition inhibition; AH1F fibroblasts, Alexa488-fibronectin deposition fluorescence, overnight; inhibition, % at 12.6 µM; actives 0.086% (n = 350,000); AID 743247;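 active means mean inhibition across replicates of 30% or more, regardless of how many single replicates reach that level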;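 further: positive control wells lacked labelled fibronectin entirely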
#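 test system = AH1F fibroblasts assembling fluorescent fibronectin matrix | quantity = 10000 AH1F cells per well | buffer or medium = DMEM plus 2% serum, read in PBS | doses = single dose, pinned | incubation = 1 h cell attachment, overnight exposure to compound and label | detection = fluorescence at 485 nm excitation, 525 nm emission | read-out basis = inhibition from reduced deposited-fibronectin fluorescence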
# EWS-Fli inh: inhibitors of EWS/Fli oncoprotein transcriptional activity. A673 NR0B1-luciferase reporter, viability-normalised. actives 0.67% (n = 350,000). AID 651661. inhibition, % at 12.6 µM;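 active means mean inhibition of at least 50% after viability correction, with every replicate also passing that limit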;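 further: firefly luciferase signal divided by Alamar Blue viability fluorescence both relative to DMSO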
# CFTR F508del cor: CFTR F508del correction in bronchial cells; CFBE cells, YFP halide quenching; stimulated with forskolin plus potentiator P3; % fluorescence drop versus neutral controls; activity (quench increase), % at 7.58 µM; actives 0.36% (n = 350,000); AID 720511;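 active means mean added fluorescence quench of at least 8% versus neutral control, with both replicates also reaching 8%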;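 further: cells transiently co-express mutant CFTR-F508del with the halide-sensitive YFP; corrector assay measuring rescue of mutant channel to the surface after 24 h compound exposure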
# Starred values were filed as active, the others as inactive; ? = inconclusive; nt = no result given; [ ] = dose if it differs, or a comment. An excerpt weighted towards active compounds, which were near 2.3% of everything screened.
SMILES,HIV Env fusion,PAX8 inh HTS,PGC1a acetyl inh,FN deposit inh,EWS-Fli inh,CFTR F508del cor
O=C(C[C@H]1CC[C@H]2[C@@H](COC[C@H](O)CN2S(=O)(=O)c2cccc(Cl)c2)O1)Nc1ccc(-c2ccccc2)cc1,nt,57,-1,-4,-8,3
Nn1cnnc1N/N=C\c1ccc(-c2ccccc2[N+](=O)[O-])o1,18,92*,-7,1,-8,nt
C[C@H]1CCCCO[C@@H](CN(C)Cc2ccc(C(F)(F)F)cc2)[C@@H](C)CN([C@@H](C)CO)C(=O)c2cc(NS(=O)(=O)c3ccc(F)cc3)ccc2O1,17[16.7 µM],96*,-1,8,17,-1
Cc1ccc(Cl)cc1Nc1nc(-c2sc(NC(=O)c3ccco3)nc2C)cs1,33,86*,-21,-1,49,2
CCOc1cc(/C=C2\COc3ccccc3C2=O)cc(Br)c1OCC(=O)N(C)C,-63,10,nt,-2,63*,-1
CN(C)c1ccc(/C=C2\SC(N3CCCCC3)=NC2=O)cc1,-35,-18,-2,0,51*,3
CCN(C[C@H]1N[C@@](Cc2ccccc2)(C(=O)OC)[C@H]2C(=O)N(Cc3ccccc3)C(=O)[C@@H]12)S(=O)(=O)c1ccc(OC)cc1,-103,25,-9,9,14,2
O=C(Cn1ncc2c(=O)oc3ccccc3c21)N1CCc2ccccc2C1,24,18,nt,12,0,-2
C[C@@H]1CN([C@@H](C)CO)C(=O)c2cc(NC(=O)Nc3ccc(C(F)(F)F)cc3)ccc2O[C@@H](C)CCCCO[C@@H]1CN(C)Cc1ccccc1,44[16.7 µM],79*,-7,-4,-3,5
CO[C@H]1CN(C)C(=O)c2cc(NC(=O)C3CC3)ccc2OC[C@@H](C)N(C(=O)c2ccccc2F)C[C@H]1C,-2[16.7 µM],-10,-16,6,8,0
COCC(C)n1c(C)cc(C(=O)COC(=O)c2cnc(Cl)c(Cl)c2)c1C (stereo not drawn),-10,2,nt,1,6,2
COc1cc(-c2noc(C)c2C#Cc2ccsc2)cc(OC)c1OC,-36,52,nt,1,59*,11*
N#Cc1ccc(NC(=O)Nc2cccc(C#N)c2)cc1,46,1,nt,-1,-1,5
COC(=O)c1cnc(Oc2ccc(NC(=O)NC(=O)c3c(OC)cccc3OC)cc2)cc1C(F)(F)F,-128,73*,1,-8,52*,7
C[C@H](CO)N1C[C@H](C)[C@H](CN(C)S(=O)(=O)c2cn(C)cn2)OCCCC[C@H](C)Oc2ccc(NC(=O)Nc3ccc(F)cc3)cc2C1=O,6[16.7 µM],-6,-3,-13,3,0
CC(CCc1ccccc1)NC(=O)c1ccccc1 (stereo not drawn),nt,nt,-4,nt,nt,nt
C[C@H](O)C#Cc1ccc2c(c1)O[C@@H](CN(C)C(=O)c1ccncc1)[C@H](C)CN([C@H](C)CO)S2(=O)=O,?,0,11,-11,-4,0
C#CCNC(=O)C1=C[C@H](C(C)(C)C)C[C@H](OCc2ccc(CO)cc2)O1,-1,-4,3,6,8,0
CC(OC(=O)c1ccc(NC(=O)CC#N)cc1)C(=O)NCCC1=CCCCC1 (stereo not drawn),76*,6,10,1,0,2
C/C(O)=c1/c(=O)nc2cccc3c2=c1c1ccccc1c3=O,67*,-25,nt,7,-93,3
CC(C)C#Cc1cnc2c(c1)C(=O)N([C@@H](C)CO)C[C@@H](C)[C@H](CN(C)Cc1ccccn1)O2,nt,nt,nt,1,0,1
O=C(Nc1nc2c(s1)CCCC2)c1ccc(S(=O)(=O)N2CCCc3ccccc32)cc1,64*,21,-5,nt,nt,nt
CC1=C(CO)C(=O)OC([C@@H](C)C2CC[C@H]3C4C[C@H]5O[C@]56[C@@H](O)C=CC(=O)[C@]6(C)C4CC[C@]23C)C1 (stereo partly drawn),nt,nt,14,nt,64*,-19
COc1ccc(CCn2c(C3CCCCC3)nc3c(c(=O)c4ccccc4n3C)c2=O)cc1,32,40,-20,3,56*,3
C[C@@H]1CN([C@H](C)CO)C(=O)c2cc(NC(=O)Cn3cnnn3)ccc2O[C@@H]1CN(C)C,nt,9,5,nt,-8,0
Cc1ccc(C)c(NC(=O)CCC(=O)N/N=C/c2cc([N+](=O)[O-])ccc2O)c1,-1,0,9,7,18,9.9*
O=C(N[C@@H]1CC[C@H](CCn2cc(-c3ccccc3)nn2)O[C@@H]1CO)c1ccccc1F,-9[16.7 µM],4,-3,1,-10,3
